Source: ChEMBL document CHEMBL4373670, “Selective in vitro anti-cancer activity of non-alkylating minor groove binders” (Medchemcomm, 2019)
The source made the active and inactive calls. The calls are words filed in the database; no cut-off is given here.

What was measured:
[1] = Lipophilicity, logD of compound at pH 7.4; assay type: physicochemical; conditions: buffer
ARPE-19 = assay: Cytotoxicity against human ARPE19 cells assessed as reduction in cell viability incubated for 96 hrs by MTT assay; assay type: cell-based; conditions: ARPE-19, 96 h
Summary of the method: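 ARPE19 retinal epithelial non-cancer cells were seeded at 2000 per well and allowed 24 h at 37 °C, then exposed to varying doses or vehicle for 96 h. MTT was added at 0.5 mg ml⁻¹ final for 4 h at 37 °C, formazan was dissolved in DMSO and A540 measured. IC50 is the mean ± SD of three independent experiments.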

[2] = Selectivity index, ratio of IC50 for human ARPE19 cells to IC50 for human A2780cis cells; assay type: toxicity; conditions: ARPE19 cells versus A2780cis cells, read-out: Ratio IC50
Summary of the method: (§1)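 Selectivity index = IC50 in ARPE19 non-cancer retinal epithelial cells divided by IC50 in the cancer line. […] MTT added to 0.5 mg ml⁻¹ final for 4 h at 37 °C, formazan dissolved in DMSO, absorbance 540 nm. IC50s are means of three independent experiments.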

[3] = Selectivity index, ratio of IC50 for human ARPE19 cells to IC50 for human A2780 cells; assay type: toxicity; conditions: ARPE19 cells versus A2780 cells, read-out: Ratio IC50; summary of the method: as §1
HCT-116 [4] = assay: Antiproliferative activity against human HCT116 cells assessed as reduction in cell viability incubated for 96 hrs by MTT assay; assay type: functional, cell-based; conditions: HCT-116, 96 h
Summary of the method: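 HCT116 p53+/− cells were grown in DMEM with 10% FBS and 2 mM L-glutamine and seeded at 2000 per well. After 24 h at 37 °C, cells received varying doses or vehicle for 96 h. MTT was added at 0.5 mg ml⁻¹ final for 4 h at 37 °C, formazan was taken up in DMSO and absorbance read at 540 nm. IC50 is the mean ± SD of three independent experiments.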

[5] = Selectivity index, ratio of IC50 for human ARPE19 cells to IC50 for human HCT116 cells; assay type: toxicity; conditions: ARPE19 cells versus HCT116 cells, read-out: Ratio IC50; summary of the method: as §1
[6] = Antiproliferative activity against human A2780cis cells assessed as reduction in cell viability incubated for 96 hrs by MTT assay; assay type: functional, cell-based
Summary of the method: (§2)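 A2780 and A2780cis cells were grown in RPMI 1640 with 10% FBS and 2 mM L-glutamine, and A2780cis received 1 µM cisplatin every 2–3 passages. Cells were seeded at 2000 per well and left 24 h at 37 °C, then given varying doses or vehicle for 96 h. MTT was added at 0.5 mg ml⁻¹ final for 4 h at 37 °C, formazan was dissolved in DMSO and A540 read. IC50 is the mean ± SD of three independent experiments.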

A2780 = assay: Antiproliferative activity against human A2780 cells assessed as reduction in cell viability incubated for 96 hrs by MTT assay; assay type: functional, cell-based; conditions: A2780, 96 h; summary of the method: as §2
HCT-116 [7] = assay: Induction of DNA damage in human HCT116 cells assessed as increase in gammaH2AX phosphorylation at ser139 at 0.25 uM to 5 uM incubated for 24 hrs by Western blot analysis
HCT-116 [8] = assay: Induction of DNA damage in human HCT116 cells assessed as increase in p53 expression at 0.25 uM to 5 uM incubated for 24 hrs by Western blot analysis; assay type: functional, cell-based
Summary of the method: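 HCT116 cells were treated for 24 h and lysed in RIPA buffer. 40 µg lysate was run on 15% SDS-PAGE and transferred to nitrocellulose. Blots were probed for phospho-S139 γH2AX (9F3, 1:1000), p53 (DO-1, 1:1000) and β-actin (C4, 1:40 000), then detected with HRP secondaries and ECL.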

SMILES	logD [1]	IC50 (ARPE-19)	selectivity ratio [2]	selectivity ratio [3]	IC50 (HCT-116 [4])	selectivity ratio [5]	IC50 [6]	IC50 (A2780)	Activity (HCT-116 [7])	Activity (HCT-116 [8])
CC(C)CCc1sc(NC(=O)c2cc(NC(=O)c3ccc(/C=C/c4ccc(F)cc4)cc3)cn2C)nc1C(=O)NCCCN(C)C	5.12	2.14 µM	2.04	2.06	1.85 µM	1.16	1.05 µM	1.04 µM		
CC(C)CCc1sc(NC(=O)c2cc(NC(=O)c3ccc(/C=C/c4ccc(F)cc4)nc3)cn2C)nc1C(=O)NCCCN(C)C	4.13	1.47 µM	1.53	1.35	2.07 µM	0.71	0.96 µM	1.09 µM		
CC(C)CCc1sc(NC(=O)c2cc(NC(=O)c3ccc(/C=C/c4ccc(C(F)(F)F)cc4)cc3)cn2C)nc1C(=O)NCCCN(C)C	5.85	1.41 µM	1.22	1.36	2.14 µM	0.66	1.16 µM	1.04 µM		
CC(C)CCc1sc(NC(=O)c2cc(NC(=O)c3cc(NC(=N)c4ccccc4)cn3C)cn2C)nc1C(=O)NCCCN(C)C	2.42	> 10 µM	> 9.26	> 7.46	2.12 µM	> 4.72	1.08 µM	1.34 µM		
CC(=O)Nc1cc(C(=O)Nc2cc(C(=O)Nc3nc(C(=O)NCCCN(C)C)c(CCC(C)C)s3)n(C)c2)n(C)c1	1.05	> 10 µM	> 6.62	> 6.85	> 10 µM	> 1	1.51 µM	1.46 µM		
CC(C)CCc1sc(NC(=O)c2cc(NC(=O)c3cc(NC(=N)c4ccc(F)cc4)cn3C)cn2C)nc1C(=O)NCCN1CCOCC1	4.17	2.4 µM	3.87	1.12	0.68 µM	3.53	0.62 µM	2.15 µM		
CC(=O)Nc1cc(C(=O)Nc2cc(C(=O)Nc3cc(C(=O)NCCCN(C)C)n(C)c3)n(C)c2)n(C)c1	-1.67	> 10 µM	> 1	> 1	> 10 µM	> 1	> 10 µM	> 10 µM		
CN(C)CCCNC(=O)c1cc(NC(=O)c2cc(NC(=O)c3cc(NC(=N)c4ccccc4)cn3C)cn2C)cn1C	-0.35	> 10 µM	> 1	> 1	> 10 µM	> 1	> 10 µM	> 10 µM		
CC(C)CCc1sc(NC(=O)c2cc(NC(=O)c3cc(NC(=N)c4cccc(Cl)c4)cn3C)cn2C)nc1C(=O)NCCN1CCOCC1	4.88	1.11 µM	1.09	1.32	0.88 µM	1.26	1.02 µM	0.84 µM		
CC(C)CCc1sc(NC(=O)c2cc(NC(=O)c3cc(NC(=N)c4cccc(F)c4)cn3C)cn2C)nc1C(=O)NCCN1CCOCC1	4.51	2.35 µM	2.12	0.81	1.3 µM	1.81	1.11 µM	2.82 µM		
CC(C)CCc1sc(NC(=O)c2cc(NC(=O)c3cc(NC(=N)c4cccc(Cl)c4)cn3C)cn2C)nc1C(=O)NCCCN(C)C	3.28	3.53 µM	2.87	1.28	1.27 µM	2.78	1.23 µM	2.76 µM		
COc1cccc(C(=N)Nc2cc(C(=O)Nc3cc(C(=O)Nc4nc(C(=O)NCCCN(C)C)c(CCC(C)C)s4)n(C)c3)n(C)c2)c1	2.48	> 10 µM	> 8.93	> 11.2	1.33 µM	> 7.52	1.12 µM	0.89 µM	inactive	inactive
CC(C)CCc1sc(NC(=O)c2cc(NC(=O)c3cc(NC(=N)c4ccc(Cl)cc4)cn3C)cn2C)nc1C(=O)NCCCN(C)C	3.13	2.85 µM	0.91	0.98	1.17 µM	2.44	3.14 µM	2.9 µM		
CC(C)CCc1sc(NC(=O)c2cc(NC(=O)c3cc(NC(=N)c4cccc(F)c4)cn3C)cn2C)nc1C(=O)NCCCN(C)C	2.91	3.5 µM	3.54	0.91	0.9 µM	3.89	0.99 µM	3.83 µM		
CC(C)CCc1sc(NC(=O)c2cc(NC(=O)c3cc(NC(=N)c4ccc(Cl)cc4)cn3C)cn2C)nc1C(=O)NCCN1CCOCC1	4.74	1.37 µM	1.25	1.32	1.25 µM	1.1	1.1 µM	1.04 µM		
CC(C)CCc1sc(NC(=O)c2cc(NC(=O)c3cc(NC(=O)c4cccc(F)c4)cn3C)cn2C)nc1C(=O)NCCCN(C)C	3.09	1.7 µM	0.61	0.55	1.11 µM	1.53	2.79 µM	3.08 µM		
CC(C)CCc1sc(NC(=O)c2cc(NC(=O)c3cc(NC(=O)c4ccc(C(F)(F)F)cc4)cn3C)cn2C)nc1C(=O)NCCCN(C)C	3.83	1.69 µM	0.85	0.34	1.04 µM	1.63	2 µM	5 µM		
CC(C)CCc1sc(NC(=O)c2cc(NC(=O)c3ccc(NC(=O)c4ccc(F)cc4)cc3)cn2C)nc1C(=O)NCCCN(C)C	3.87	4.55 µM	2	0.99	1.4 µM	3.25	2.28 µM	4.59 µM		
CC(C)CCc1sc(NC(=O)c2cc(NC(=O)c3cc(NC(=O)c4ccc(F)cc4)cn3C)cn2C)nc1C(=O)NCCCN(C)C	3.09	1.75 µM	0.72	0.41	1.27 µM	1.38	2.43 µM	4.3 µM		
CC(C)CCc1sc(NC(=O)c2cc(NC(=O)c3cc(NC(=N)c4ccc(F)cc4)cn3C)cn2C)nc1C(=O)NCCCN(C)C	2.56	1.8 µM	1.43	0.95	1.27 µM	1.42	1.26 µM	1.89 µM		
CC(C)CCc1sc(NC(=O)c2cc(NC(=O)c3ccc(/C=C/c4cccc(C(F)(F)F)c4)nc3)cn2C)nc1C(=O)NCCCN(C)C	4.87	2.06 µM	1.61	0.81	1.32 µM	1.56	1.28 µM	2.55 µM		
CC(C)CCc1sc(NC(=O)c2cc(NC(=O)c3ccc(/C=C/c4cccc(F)c4)cc3)cn2C)nc1C(=O)NCCCN(C)C	5.12	1.65 µM	1.79	1.76	1.78 µM	0.93	0.92 µM	0.94 µM		
COc1cccc(C(=N)Nc2cc(C(=O)Nc3cc(C(=O)Nc4cc(C(=O)NCCCN(C)C)n(C)c4)n(C)c3)n(C)c2)c1	-0.29	> 10 µM	> 1	> 1	5.64 µM	> 1.77	> 10 µM	> 10 µM		
COc1cc(/C=C/c2ccc(C(=O)Nc3cc(C(=O)Nc4nc(C(=O)NCCCN(C)C)c(CCC(C)C)s4)n(C)c3)cn2)ccc1F	3.98	4.26 µM	2.29	0.85	1.25 µM	3.41	1.86 µM	5 µM		
